Bioassay records: PubChem BioAssay, Johns Hopkins Ion Channel Center
Hits are enriched below; roughly 3.5% of the tested compounds scored in any of these assays.
MrgX1 allo act: human MrgX1 positive allosteric modulation, primary screen; Q96LB2; MrgX1-HEK293, Fluo-4 calcium flux, FDSS; hits give high values; B-score at 10 µM; actives 0.63% (n = 310,000); AID 588675;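 active = plate-corrected calcium response at least 3 library SD above typical, normal starting fluorescence, not activating the receptor alone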;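 note: compound read alongside a low EC10 to EC30 dose of BAM8-22 agonist; peak minus trough fluorescence over baseline measured at the second addition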
Target sequence (Q96LB2 whole entry, looked up): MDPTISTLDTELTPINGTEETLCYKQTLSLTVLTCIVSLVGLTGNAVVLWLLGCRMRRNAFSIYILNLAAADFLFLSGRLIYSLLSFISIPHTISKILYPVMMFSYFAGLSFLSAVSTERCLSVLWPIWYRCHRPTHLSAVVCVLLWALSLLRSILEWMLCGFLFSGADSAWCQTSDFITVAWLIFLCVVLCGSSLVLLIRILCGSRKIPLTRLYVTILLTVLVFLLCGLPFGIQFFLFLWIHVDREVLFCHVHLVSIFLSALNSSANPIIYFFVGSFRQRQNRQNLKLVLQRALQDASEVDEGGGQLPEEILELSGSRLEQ
MrgX1 agonist: agonists of human MrgX1 receptor; Q96LB2; MrgX1-HEK293 cells, Fluo-4 calcium fluorescence, agonist mode; hits give high values; B-score at 10 µM; actives 0.44% (n = 310,000);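 active = calcium response B-score plate-corrected fluorescence ratio at least 3 library SD, with starting fluorescence B-score inside 5 SD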
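System – MrgX1-expressing HEK293 cells · Incubation – cells plated overnight, dye loaded 0.5 h 37 °C, 0.5 h room temperature · Technique – kinetic Fluo-4 NW fluorescence of intracellular calcium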
RGS4 inh: human RGS4 inhibition | P49798 | HEK293 M3R/RGS4 inducible, Fluo-4 calcium flux; hits give high values; triggered by carbachol at its EC20 | B-score at 10 µM | actives 0.45% (n = 310,000) | AID 463165;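 active = B-score, a plate-corrected calcium signal, over three deviations above library mean, with baseline fluorescence within five deviations of library mean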;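 note: RGS4 expression induced by doxycycline in cells with stable M3 receptor; B-score is computed from the integrated fluorescence ratio over baseline after carbachol; higher B-score means a larger calcium signal and so more RGS4 inhibition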
Target sequence (P49798 whole entry, looked up): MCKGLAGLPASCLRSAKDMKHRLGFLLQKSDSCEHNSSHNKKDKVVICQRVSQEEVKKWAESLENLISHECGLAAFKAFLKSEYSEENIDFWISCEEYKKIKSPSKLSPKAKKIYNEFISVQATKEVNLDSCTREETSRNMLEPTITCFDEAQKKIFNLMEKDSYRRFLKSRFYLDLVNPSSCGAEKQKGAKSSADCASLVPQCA
MrgX1 antag: blocks BAM8-22 activation of human MrgX1 receptor; AID 588676; MRGX1-HEK293 calcium flux, Fluo-4, BAM8-22 antagonism; hits give low values; B-score at 10 µM; actives 1.3% (n = 310,000);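 active = calcium-response B-score plate-corrected more than 3 library SD below zero, starting fluorescence within 5 deviations, no agonist response on first addition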;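 note: peak minus trough fluorescence over baseline after final BAM8-22 challenge near maximal dose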
RGS4 pot: potentiators or activators of RGS4; HEK293 M3R/inducible RGS4, carbachol calcium flux Fluo4; hits give low values; B-score at 10 µM; actives 0.92% (n = 310,000); AID 463111;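 active = B-score of the integrated calcium signal more than 4 SD below the library mean, with starting fluorescence not abnormally high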;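 note: negative B-score means reduced calcium response which marks RGS4 activation or potentiation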
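Assay system: Inducible-RGS4 HEK293 cells carrying M3 receptor | Schedule: Compound preincubation 20 min at room temperature before agonist | Signal: Kinetic calcium fluorescence imaging with Fluo4-AM dye, 2 µM | Read-out basis: B score from integrated fluorescence ratio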
MrgX1 antag conf: reconfirmed antagonist of human MrgX1 receptor signaling; remaining BAM8-22 calcium response % of control (hits give low values), % at 10 µM; actives 19% (n = 2,300); shares compounds with MrgX1 antag; MrgX1-HEK293, BAM8-22 calcium flux, Fluo-4; hits give low values;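 active = remaining agonist calcium response no higher than 100% minus 3 SD of agonist-only control wells, with starting fluorescence near control levels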;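 note: agonist BAM8-22 given at a near maximal EC90 to ECmax level; peak minus minimum fluorescence divided by baseline after agonist addition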
HEK293 Ca flux: activity in parental HEK293 cells lacking MrgX1. shares compounds with MrgX1 antag. Fluo-4 calcium fluorescence, FDSS. fluorescence ratio F(max-min)/F0 at 10 µM. actives 2% (n = 4,000). AID 624111;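 active = duplicate-averaged calcium fluorescence ratio at least three times the standard deviation of buffer wells, a nonspecific response in parental cells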
HEK293 Ca counter: MrgX1 allosteric activator counter-screen hit in parental HEK293 cells; shares compounds with MrgX1 antag; parental HEK293 calcium flux, Fluo-4 fluorescence ratio; hits give high values; fluorescence ratio F(max-min)/F0 at 10 µM; actives 0.4% (n = 4,000); AID 624114;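 active = calcium fluorescence ratio, averaged over duplicates, at least 3 SD of the buffer-well ratio, meaning a nonspecific response in receptor-free cells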;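 note: untransfected parental HEK293 lacking MrgX1 used as counterscreen for MrgX1 allosteric activators; fluorescence change taken during the second addition on a kinetic imager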
HEK293 Ca cntr2: counter-screen for MrgX1 activators: effect in parental HEK293 cells | Fluo-4 calcium fluorescence (FDSS); hits give high values | shares compounds with MrgX1 antag | AID 624115 | actives 8.7% (n = 4,000) | fluorescence ratio F(max-min)/F0 at 10 µM;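 active = calcium fluorescence ratio at least three times the spread of buffer wells, meaning a non-specific response in parental cells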
* = called active by the depositor.

Cc1ccccc1OC(=O)c1cccnc1 was read as MrgX1 allo act inactive, MrgX1 agonist inactive, RGS4 inh inactive, MrgX1 antag inactive and RGS4 pot inactive.
Cc1ccc(C2c3c(-c4ccccc4O)n[nH]c3C(=O)N2Cc2ccncc2)cc1 (stereo not drawn) was read as MrgX1 allo act inactive, MrgX1 agonist inactive, RGS4 inh inactive, MrgX1 antag inactive and RGS4 pot inactive.
For O=C(NCc1ccc(Cl)cc1Cl)C1CCN(S(=O)(=O)c2ccc3c(c2)OCCCO3)CC1 the results were MrgX1 allo act inactive, MrgX1 agonist inactive, RGS4 inh inactive, MrgX1 antag -7.1*, RGS4 pot inactive, MrgX1 antag conf inactive, HEK293 Ca flux inactive, HEK293 Ca counter inactive and HEK293 Ca cntr2 inactive.
CCOc1ccc(NC(=O)CN2CCN(c3ccc(F)cc3)CC2)cc1 was read as MrgX1 allo act inactive, MrgX1 agonist inactive, RGS4 inh inactive, MrgX1 antag -5.5*, RGS4 pot inactive, MrgX1 antag conf inactive, HEK293 Ca flux inactive, HEK293 Ca counter inactive and HEK293 Ca cntr2 inactive.
CNC(=O)c1c(NC(=O)c2ccc(S(=O)(=O)N3CCCc4ccccc43)cc2)sc2c1CCN(C)C2 was read as MrgX1 allo act inactive, MrgX1 agonist inactive, RGS4 inh inactive, MrgX1 antag -5.5*, RGS4 pot inactive, MrgX1 antag conf inactive, HEK293 Ca flux 0.66*, HEK293 Ca counter inactive and HEK293 Ca cntr2 49*.
`O=C(CSc1nnnn1-c1cccc2c1CCCC2)NC1CCCC1` gave MrgX1 allo act inactive, MrgX1 agonist inactive, RGS4 inh inactive, MrgX1 antag -4.5*, RGS4 pot inactive, MrgX1 antag conf inactive, HEK293 Ca flux inactive, HEK293 Ca counter inactive and HEK293 Ca cntr2 inactive.
Screening C/C(N)=C(/C#N)C(=O)CSc1nc(-c2ccccc2)c(-c2ccccc2)o1 returned MrgX1 allo act inactive, MrgX1 agonist inactive, RGS4 inh inactive, MrgX1 antag inactive and RGS4 pot inactive.
Cc1cccc(-n2c(-c3csc(C(C)C)c3)n[nH]c2=S)c1 was read as MrgX1 allo act inactive, MrgX1 agonist inactive, RGS4 inh inactive, MrgX1 antag inactive and RGS4 pot inactive.
COc1ccc(-c2nnc3n2N=C(C)CS3)cc1OC was read as MrgX1 allo act inactive, MrgX1 agonist inactive, RGS4 inh inactive, MrgX1 antag inactive and RGS4 pot inactive.
Screening CCCCC(=O)Nc1ccc(C(=O)N(CC)c2ccccc2C)cc1 returned MrgX1 allo act inactive, MrgX1 agonist inactive, RGS4 inh inactive, MrgX1 antag -7*, RGS4 pot inactive, MrgX1 antag conf inactive, HEK293 Ca flux inactive, HEK293 Ca counter inactive and HEK293 Ca cntr2 inactive.
For CN(C(=O)c1cccc(NC(=O)c2cccs2)c1)c1ccccc1 the results were MrgX1 allo act inactive, MrgX1 agonist inactive, RGS4 inh inactive, MrgX1 antag inactive and RGS4 pot inactive.
O=S(=O)(c1ccc(F)cc1)N1CCC(N2CCCCCC2)CC1 was read as MrgX1 allo act inactive, MrgX1 agonist inactive, RGS4 inh inactive, MrgX1 antag -11*, RGS4 pot inactive, MrgX1 antag conf inactive, HEK293 Ca flux inactive, HEK293 Ca counter inactive and HEK293 Ca cntr2 inactive.
For Cc1ccc(Nc2c3c(nc4ncnn24)CCC3)cc1 the results were MrgX1 allo act inactive, MrgX1 agonist inactive, RGS4 inh inactive, MrgX1 antag -7.2*, RGS4 pot inactive, MrgX1 antag conf inactive, HEK293 Ca flux inactive, HEK293 Ca counter inactive and HEK293 Ca cntr2 inactive.
C=CCN(CC=C)C(=O)CN1C(=O)NC(c2ccccc2)(c2ccccc2)C1=O was read as MrgX1 allo act inactive, MrgX1 agonist inactive, RGS4 inh inactive, MrgX1 antag inactive and RGS4 pot inactive.
Nc1ccc(OCc2ccccc2)cc1 was read as MrgX1 allo act inactive, MrgX1 agonist inactive, RGS4 inh inactive, MrgX1 antag inactive and RGS4 pot inactive.
For CCOc1ccc(-c2c(C)sc3nc[nH]c(=O)c23)cc1 the results were MrgX1 allo act inactive, MrgX1 agonist inactive, RGS4 inh inactive, MrgX1 antag inactive and RGS4 pot inactive.
Screening c1ccc(-c2ccccc2-c2nc(-c3ccncc3)no2)cc1 returned MrgX1 allo act inactive, MrgX1 agonist inactive, RGS4 inh inactive, MrgX1 antag -4.7*, RGS4 pot inactive, MrgX1 antag conf inactive, HEK293 Ca flux inactive, HEK293 Ca counter inactive and HEK293 Ca cntr2 inactive.
For CCCCCCCCCCOC(=O)Cn1c(COc2ccccc2)[n+](C)c2ccccc21 the results were MrgX1 allo act inactive, MrgX1 agonist inactive, RGS4 inh inactive, MrgX1 antag -10*, RGS4 pot -9.3*, MrgX1 antag conf inactive, HEK293 Ca flux inactive, HEK293 Ca counter inactive and HEK293 Ca cntr2 inactive.
Screening CCOc1ccc(N=c2scc(-c3ccccc3)n2CCO)cc1 returned MrgX1 allo act inactive, MrgX1 agonist inactive, RGS4 inh inactive, MrgX1 antag inactive and RGS4 pot inactive.
`Cc1ccccc1C(=O)Oc1ccc(Br)cc1C(=S)N1CCCC1` gave MrgX1 allo act inactive, MrgX1 agonist inactive, RGS4 inh inactive, MrgX1 antag -9.4*, RGS4 pot inactive, MrgX1 antag conf inactive, HEK293 Ca flux inactive, HEK293 Ca counter inactive and HEK293 Ca cntr2 inactive.
`Cc1ccccc1Cn1ccc(NC(=O)c2nc3ncccn3n2)n1` gave MrgX1 allo act inactive, MrgX1 agonist inactive, MrgX1 antag -5.7*, MrgX1 antag conf inactive, HEK293 Ca flux inactive, HEK293 Ca counter inactive and HEK293 Ca cntr2 inactive.
`COC(=O)c1c(-c2ccc(OC)cc2)oc2ccc(-c3ccc(OC)nc3)cc12` gave MrgX1 allo act inactive, MrgX1 agonist inactive, RGS4 inh inactive, MrgX1 antag inactive and RGS4 pot inactive.
